Assay: Toxicity liver stage against HepG2, at 10uM
Format: cell-based
Set-up: test concentration 10 uM, cell line HepG2-A16-CD81EGFP
Conditions: human, HepG2-A16-CD81EGFP cells; read-out: INHIBITION
Method in brief: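 Uninfected HepG2-A16-CD81EGFP cells, 3 × 10^3 per well, 1536-well, plated on prespotted compound at 10 μM final, parasite-free screening media added to match infected plates; puromycin 10 μM positive, DMSO 0.5% negative; run in parallel with 48 h PbLuc assay at 37 °C, 5% CO2; viability by CellTiter-Glo luminescence, normalized to controls.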

Row | SMILES | cytotoxicity at 10 µM
1 | c1cc(-c2noc([C@@H]3CCCN3C3CCC3)n2)cc(N2CCCC2)n1 | 5.94%
2 | CCN(CC)CCCNCC1CCOC(C)(C)C1 (stereo not given) | -6.01%
3 | COc1ccc(C2OC(COc3ccc(C)cc3)=NN2C(C)=O)cc1 (stereo not given) | -6.19%
4 | Nc1nnc(SCC(=O)c2cc3c(cc2Cl)NC(=O)C3)s1 | -0.139%
5 | CC1=Nc2c(c(=O)[nH]n2C(C)C)C(c2ccc3c(c2)OCCO3)S1 (stereo not given) | -1.01%
6 | CC(C)c1nn2c(-c3cnn(C)c3)nnc2s1 | -8.75%
7 | Cc1c(Cl)cccc1S(=O)(=O)N1CCC2(CC1)OCCS2 | 4.19%
8 | Cc1cccc(CC(=O)Nc2cnn(C3CCOC3)c2)c1 (stereo not given) | -0.813%
9 | Cc1ccccc1NC(=O)N1CC[C@@H]2CN(CC(C)C)S(=O)(=O)[C@@H]2CC1 | -0.567%
10 | COCCn1cnc(-c2cc(C(=O)NC(C)C)c3ccccn23)c1 | -1.03%
11 | Cc1ccc(C(=O)N2C[C@@H]3CN(c4ncccn4)C[C@@H]3C2)cc1 | 9.34%
12 | CNC(=O)[C@H]1C[C@@H]2CN(C(=O)c3ccc(C)o3)C[C@@H]2N1S(C)(=O)=O | -2.33%
13 | COCC(=O)N1CCC2(C1)c1ccccc1S(=O)(=O)N2CCC(C)C (stereo not given) | -4.26%
14 | O=C(c1cc[nH]n1)N1CCOCC2(C1)CN(c1ccccc1)C(=O)CO2 (stereo not given) | -4.96%
15 | O=C(C1CCOC1)N1CCc2ncnc(C3CC3)c2CC1 (stereo not given) | -2.62%
16 | COc1nn(C)cc1C(=O)N1CCC(c2nnc(C3CC3)o2)CC1 | 5.14%
17 | Cc1nn(C)cc1CN(C)C(=O)c1cccnc1 | 0.992%
18 | CN(C)C(=O)c1nnc2ccc(N3CCOCC3)cc2n1 | 6.47%
19 | CCOC(=O)C1CCN(C(=O)c2cc(OCC)c3ccoc3c2)CC1 | 34.4%
20 | O=C(c1ccc(-c2ccc(O)nc2)s1)N1CCCCCC1 | 4.51%
21 | Cc1cc(-c2ccc(=O)n(CCNC(=O)C3CCCCC3)n2)c(C)o1 | -3.73%
22 | CN1CCCC1c1nccnc1-c1ccc(C(=O)O)cc1 (stereo not given) | 11%

Row | SMILES | cytotoxicity at 10 µM
23 | COc1ccccc1C1Cn2c(C)cnc2CN1Cc1c[nH]nc1C (stereo not given) | 2.79%
24 | O=C(CN1CCC(c2cc(=O)n3c(n2)CCCCC3)CC1)N1CCCC1 | 4.62%
25 | Fc1ccccc1OCCc1cc(C2CCNC2)n[nH]1 (stereo not given) | -26.8%
26 | CN1CCC(Cc2cc(Nc3ccccn3)ncn2)CC1 | -23.4%
27 | COc1cc(CN2CC[C@H](NC(C)=O)[C@@H](O)CC2)ccc1F | -9.19%
28 | Cc1csc(Nc2nccnc2C2CCCN2CC(N)=O)n1 (stereo not given) | -20.8%
29 | O=C(O)c1ccccc1-c1ccc(CN2CC(O)C2)cc1 | -0.363%
30 | Cc1cc(F)c2c(c1)CCCN2Cc1cc(=O)n(C)c(=O)n1C | 8.1%
31 | CCc1ccsc1CNC(=O)CNC(=O)C(C)(C)C | -4.08%
32 | CC(NC1(CNS(=O)(=O)N(C)C)CCCC1)c1ccccc1 (stereo not given) | -5.01%
33 | COc1cccc(COC(C)C(=O)NC2CCN(CC(N)=O)CC2)c1 (stereo not given) | 0.234%
34 | O=C(CCC(=O)Nc1ccccc1)NCC(=O)c1ccc(F)cc1F | -0.493%
35 | N#CC1COCCN1C(=O)c1ccc2[nH]cnc2c1 (stereo not given) | -2.87%
36 | CS(=O)(=O)N1CCC(CNc2cc(Cl)ccc2C#N)CC1 | 14.9%
37 | N#CC1(NC(=O)c2cc(Cl)c3c(c2)OCCCO3)CCC1 | -8.42%
38 | CS(=O)(=O)NC1CCN(C(=O)c2cc3ccccc3s2)C1 (stereo not given) | 6.65%
39 | NC(=O)CN(Cc1ncc(-c2ccc(F)cc2)o1)C1CCCC1 | -6.19%
40 | c1ccc(-n2cncn2)c(CNCCn2cccn2)c1 | -4.29%
41 | Cc1cc(NCCNc2ccc(C#N)cn2)nc(C)n1 | 4.42%
42 | COc1ccc(CNCC2CN(C3CC3)CCO2)cc1OC (stereo not given) | -17%
43 | CC(C)(C(=O)NCc1ccccc1F)n1cc(Br)cn1 | 0.296%
44 | O=C(COCC1CC1)N1CCN(C(=O)Cc2ccccn2)CC1 | 10.3%

Row | SMILES | cytotoxicity at 10 µM
45 | CCc1nc(CCNC(=O)NC2CCC(=O)N(C)C2)sc1C (stereo not given) | 2.78%
46 | O=C(C1SCCc2sccc21)N1CCN(C2CC2)C(=O)C1 (stereo not given) | 3.24%
47 | CCCN1Cc2ccccc2CC1C(=O)NC (stereo not given) | -5.74%
48 | CCC(C)(CNC(=O)c1ccon1)NC(=O)c1ccon1 (stereo not given) | -0.903%
49 | CCOC(=O)c1c(NC(=O)CN2CCN(C(C)=O)CC2)sc(C)c1C | 1.15%
50 | CCCc1noc(CCC(=O)N2CCCC2Cn2cc(C)cn2)n1 (stereo not given) | -1.11%
51 | NC(=O)CC1CCCCN1C(=O)c1ccc2cc[nH]c2c1 (stereo not given) | -4.02%
52 | COc1ccc2c(c1)CCCN(C(C)C(=O)N1CCCC1)C2 (stereo not given) | 10.9%
53 | CC(CCSc1ccccc1)N1CCN(C(=O)c2ccccc2O)CC1 (stereo not given) | 8.97%
54 | CC(C)OCCN1CCN(C(=O)c2cccc(-n3cccn3)n2)CC1 | -3.88%
55 | CCCS(=O)(=O)NC(=O)c1sc(C2CCCC2)nc1C | 0.521%
56 | COc1ccccc1C(C)(C)NCc1ccc(C)o1 | -0.121%
57 | Cn1cc(CNCCC(=O)NCc2ccccc2)c(-c2cccnc2)n1 | -2.19%
58 | CCc1sc(C(=O)Nc2cnn(CC(N)=O)c2)cc1C | -2.68%
59 | Cn1cc(C2CCCN2C(=O)CCn2c(=O)oc3ccccc32)cn1 (stereo not given) | 4.91%
60 | Cc1cnn(CCNC(C)C(=O)NCCc2cccs2)c1 (stereo not given) | -9.38%
61 | COC(=O)CC1CN(Cc2c(Cl)ccc3cccnc23)CCO1 (stereo not given) | 8.36%
62 | CCN1CCOC(CNCc2c(Cl)nc3ccccn23)C1 (stereo not given) | 0.174%
63 | COCCNC(=O)N1CCCC(COc2ccccc2)C1 (stereo not given) | 0.186%
64 | CN(CCN1CCOC1=O)CC(=O)Nc1ccc(Cl)c(C(F)(F)F)c1 | -46.5%
65 | Cc1nc(NC(=O)NCCCN2CCC(C(N)=O)CC2)sc1C | 0.902%
66 | CS(=O)(=O)c1nnc(NC(=O)CCc2cccc(Cl)c2)[nH]1 | -20.4%

Row | SMILES | cytotoxicity at 10 µM
67 | CCN(CC1CN(CCc2ccccn2)CCO1)c1cccnn1 (stereo not given) | -6%
68 | O=C1OCCN1CCOc1nc(-c2ccccc2Cl)no1 | -11.3%
69 | CC(Oc1ccccc1C(F)(F)F)C(=O)NS(=O)(=O)C(C)C (stereo not given) | -7.19%
70 | Cc1noc([C@H]2C[C@H]3CN(C(=O)Cc4ccsc4)CC[C@H]3O2)n1 | -1.68%
71 | COCCN1C[C@H]2[C@@H](C1)N(C(=O)CCc1ccccc1)CC[C@H]2OC | 4.78%
72 | CCOCCn1c(=O)[nH]c2cc(C(=O)N(C)Cc3nc(C)c[nH]3)ccc21 | 6.09%
73 | CCCOCC1CCN(C(=O)Cn2ncc(N3CCCC3)cc2=O)C1 (stereo not given) | 3.41%
74 | CCN(Cc1nc(C)no1)C(=O)C1CC(=O)N(Cc2ccccn2)C1 (stereo not given) | 4.78%
75 | O=C(C1CCC1)N1CCN(Cc2ccc(F)cc2)[C@H]2CS(=O)(=O)C[C@H]21 | 1.65%
76 | N[C@H]1c2ccccc2C[C@@H]1NC(=O)C1CCN(Cc2ccco2)CC1 | -8.57%
77 | O=C(N[C@@H]1CCN(C(=O)C2CCOCC2)C[C@H]1O)c1ccccn1 | -2.88%
78 | Cc1nc2c(c(N[C@@H](CO)C(N)=O)n1)Cc1ccccc1OC2 | 2.8%
79 | Cc1ccc2nc(C(=O)N3CCC(CCn4cccn4)CC3)cn2c1 | -18.3%
80 | CN(C)CCN(C)c1nc(CCc2ccccc2)nc2c1cnn2C | 0.562%
81 | Cc1ccccc1-c1ncc(CNCc2csc(C(C)C)n2)s1 | 0.264%
82 | Cc1noc(C)c1CCC(=O)N1CCOCC1CC(=O)N1CCCC1 (stereo not given) | 0.282%
83 | O=C(CCC1CCN(C(=O)c2cc[nH]c2)CC1)NCc1cccc(Cl)c1 | -2.11%
84 | C[C@@H]1CN(c2nc3c(cc2C(N)=O)CCC3)C[C@]1(C)O | -0.112%
85 | CCN1CC(C(=O)N(C)Cc2cc3cc(F)ccc3[nH]2)CC1=O (stereo not given) | 0.782%
86 | Cc1ccc(-n2c(COCC(=O)O)nc3c(C)cccc32)nc1 | 2.43%
87 | COCc1cc(CNC(=O)c2c(C)cc(C)[nH]c2=O)n[nH]1 | -4.69%
88 | CCCc1nc(CN(CC)C(=O)c2onc3ccccc23)no1 | 9.67%

Row | SMILES | cytotoxicity at 10 µM
89 | O=C(Nc1ccc2c(c1)OCCO2)N1CCCN(Cc2cccs2)CC1 | 3.45%
90 | COc1ccccc1CNC(=O)CN(C)C(C)c1ccon1 (stereo not given) | -4.29%
91 | CS(=O)(=O)CCC(=O)Nc1cc(F)ccc1OCC1CCCO1 (stereo not given) | 3.41%
92 | CCNc1cc2c(nn1)CCN(C(=O)c1ccc3c(c1)OCO3)C2 | -13.5%
93 | CCc1ccc(C(=O)N2CCN(CCO)CC2)o1 | -5.22%
94 | CCc1nc2n(n1)CC(NCC(=O)Nc1cc(C(C)(C)C)no1)CC2 (stereo not given) | -9.26%
95 | Cc1ccccc1CN(C)C(=O)CN1CCOC(Cn2cncn2)C1 (stereo not given) | -1.07%
96 | CC(Cn1cccn1)NC(=O)CCC(=O)c1cccs1 (stereo not given) | -2.39%
97 | N#Cc1ccc(S(=O)(=O)N2CSCC2C(=O)NCC(F)(F)F)cc1 (stereo not given) | -7.6%
98 | CCc1ccc(C(=O)NCc2cccc(S(=O)(=O)NC)c2)o1 | -2.31%
99 | O=C(NCCn1ccnc1)NCC(c1ccco1)N1CCCC1 (stereo not given) | 2.01%
100 | Cc1csc(C2CCCCN2C(=O)CN(C)Cc2ccccc2)n1 (stereo not given) | 2.62%
101 | CCOC(=O)N1CCCC2(CCCNC2)C1 (stereo not given) | 2.11%
102 | CS(=O)(=O)N1CCOC2(CCCN(c3cnccn3)C2)C1 (stereo not given) | -3.23%
103 | C[C@@H]1CN(Cc2cccc(F)c2)C[C@]12CCN(Cc1cccnc1)C2=O | -2.6%
104 | COCCN1CCC2(CC1)CC(NC(=O)COC)c1ccccc1O2 (stereo not given) | -8.43%
105 | CC(C)NC(=O)C1CCC2(CCN(Cc3cnn(C)c3)CC2)C1 (stereo not given) | 2.77%
106 | Cc1nc(COCc2nc3c(o2)CN(C(=O)c2ccc[nH]2)C3)cs1 | 0.657%
107 | CN(C)C(=O)N1CC2(CCN(CC3CC3)CC2)c2cc(F)ccc21 | -1.54%
108 | CCN(C)c1ncnc2c1CCN(Cc1ccsc1)CC2 | 1.69%
109 | CNC(=O)CN1CC[C@H]2CN(C(=O)c3ccc(C)nc3)C[C@H]2C1 | 1.61%
110 | CCCNc1c(NC(=O)NCCCOC)c(=O)oc2ccccc12 | -4.52%

Reference: ChEMBL document CHEMBL4513216, “Probing the Open Global Health Chemical Diversity Library for Multistage-Active Starting Points for Next-Generation Antimalarials” (ACS Infect Dis, 2020)
